Laboratory results taken from ChEMBL document CHEMBL3351600, “Sulfur, selenium and tellurium pseudopeptides: synthesis and biological evaluation” (Bioorg Med Chem, 2014).

Columns and labels:
[1] = Growth inhibition of human BT549 cells after 48 hrs; format: functional; details: BT-549, 48 h
Procedure, shortened: (§1)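 NCI-60 human tumour cell line panel screen run at the US National Cancer Institute under its standard cytotoxicity protocol. It covers leukaemia, NSCLC, colon, CNS, melanoma, ovarian, renal, prostate and breast lines. An initial single-dose test was followed by five-dose testing with 48 h compound exposure.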

SNB-19 = experiment: Growth inhibition of human SNB19 cells after 48 hrs; format: functional; details: SNB-19, 48 h
Procedure, shortened: (§2)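 Run by the NCI 58-cell-line screen under its standard cytotoxicity protocol. Compounds were first tested at a single dose, then at five doses. Cells were exposed to compound for 48 h.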

[2] = Growth inhibition of human OVCAR5 cells after 48 hrs; format: functional; details: OVCAR-5, 48 h; procedure, shortened: as §1
NCI-H23 = experiment: Growth inhibition of human NCI-H23 cells after 48 hrs; format: functional; details: NCI-H23, 48 h; procedure, shortened: as §1
SK-MEL-5 = experiment: Growth inhibition of human SK-MEL-5 cells after 48 hrs; format: functional; details: SK-MEL-5, 48 h; procedure, shortened: as §2
Staphylococcus aureus = experiment: Antimicrobial activity against Staphylococcus aureus assessed as inhibition at 20 ug/6 mm disk after 1 to 2 days by agar diffusion assay; format: functional
Procedure, shortened: (§3)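 Standard agar diffusion: 6-mm paper disks loaded with 20 µg of compound were placed on inoculated plates. Inhibition-zone diameter (mm) was read after 1 and 2 days of growth.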

[3] = Growth inhibition of human OVCAR3 cells after 48 hrs; format: functional; details: OVCAR-3, 48 h; procedure, shortened: as §1
SK-OV-3 = experiment: Growth inhibition of human SKOV3 cells after 48 hrs; format: functional; details: SK-OV-3, 48 h; procedure, shortened: as §2
NCI-H226 = experiment: Growth inhibition of human NCI-H226 cells after 48 hrs; format: functional; details: NCI-H226, 48 h; procedure, shortened: as §1
[4] = Growth inhibition of human EKVX cells after 48 hrs; format: functional; procedure, shortened: as §1
[5] = Growth inhibition of human SF295 cells after 48 hrs; format: functional; details: SF-295, 48 h; procedure, shortened: as §1
Pseudomonas aeruginosa = experiment: Antimicrobial activity against Pseudomonas aeruginosa assessed as inhibition at 20 ug/6 mm disk after 1 to 2 days by agar diffusion assay; format: functional; procedure, shortened: as §3
[6] = Growth inhibition of human OVCAR8 cells after 48 hrs; format: functional; details: OVCAR-8, 48 h; procedure, shortened: as §1
DU-145 = experiment: Growth inhibition of human DU145 cells after 48 hrs; format: functional; details: DU-145, 48 h; procedure, shortened: as §1
NCI-H460 = experiment: Growth inhibition of human NCI-H460 cells after 48 hrs; format: functional; details: NCI-H460, 48 h; procedure, shortened: as §1
IGROV-1 = experiment: Growth inhibition of human IGROV1 cells after 48 hrs; format: functional; details: IGROV-1, 48 h; procedure, shortened: as §1
Candida albicans = experiment: Antimicrobial activity against Candida albicans assessed as inhibition at 20 ug/6 mm disk after 1 to 2 days by agar diffusion assay; format: functional; procedure, shortened: as §3
KM12 = experiment: Growth inhibition of human KM12 cells after 48 hrs; format: functional; details: KM12, 48 h; procedure, shortened: as §1
[7] = Cytotoxicity against human fibroblasts assessed as cell viability after 24 hrs incubation by MTT assay; format: cell-based; details: Fibroblast
Procedure, shortened: (§4)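 Cell lines came from DSMZ; primary human fibroblasts served as non-cancer controls. Cells were grown in medium with 10% FCS, seeded at 50,000 cells/ml, and grown 2 days at 37 °C, 10% CO2. Serial dilutions were then added for 24 h. MTT (final 0.5 mg/ml) was added for 2 h. Formazan was pelleted, PBS-washed, dissolved in isopropanol/0.4% HCl and read at 590 nm. Two parallel experiments were run. IC50 was taken as the concentration giving 50% of untreated-control absorbance.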

[8] = Growth inhibition of human MOLT4 cells after 48 hrs; format: functional; details: MOLT-4, 48 h; procedure, shortened: as §1
MDA-MB-468 = experiment: Growth inhibition of human MDA-MB-468 cells after 48 hrs; format: functional; details: MDA-MB-468, 48 h; procedure, shortened: as §1
Escherichia coli = experiment: Antimicrobial activity against Escherichia coli tolC assessed as inhibition at 20 ug/6 mm disk after 1 to 2 days by agar diffusion assay; format: functional; procedure, shortened: as §3
A498 = experiment: Growth inhibition of human A498 cells after 48 hrs; format: functional; details: A498, 48 h; procedure, shortened: as §1
SNB-75 = experiment: Growth inhibition of human SNB75 cells after 48 hrs; format: functional; details: SNB-75, 48 h; procedure, shortened: as §2
SF-268 = experiment: Growth inhibition of human SF268 cells after 48 hrs; format: functional; details: SF-268, 48 h; procedure, shortened: as §1
SK-MEL-2 = experiment: Growth inhibition of human SK-MEL-2 cells after 48 hrs; format: functional; details: SK-MEL-2, 48 h; procedure, shortened: as §1
A-431 = experiment: Cytotoxicity against human A431 cells assessed as cell viability after 24 hrs incubation by MTT assay; format: functional, cell-based; details: A-431, 24 h; procedure, shortened: as §4
MCF7 = experiment: Growth inhibition of human MCF7 cells after 48 hrs; format: functional; details: MCF7, 48 h; procedure, shortened: as §1
SK-MEL-28 = experiment: Growth inhibition of human SK-MEL-28 cells after 48 hrs; format: functional; details: SK-MEL-28, 48 h; procedure, shortened: as §1
SN12C = experiment: Growth inhibition of human SN12C cells after 48 hrs; format: functional; procedure, shortened: as §2
[9] = Growth inhibition of human HCC2998 cells after 48 hrs; format: functional; details: HCC 2998, 48 h; procedure, shortened: as §1
[10] = read-out: pLC50 (the source's name) (converted)

## COc1ccc(N(CC(=O)NCCC[Te]c2ccccc2)C(=O)CNC(=O)OC(C)(C)C)cc1
[1]
  GI50: 1.7 µM
  LC50 (concentration killing 50% of cells): > 100 µM
[1]; read-out: pTGI (converted)
  TGI: 4.9 µM
SNB-19
  GI50: 8.71 µM
SNB-19; [10]
  CC50: > 100 µM
SNB-19; read-out: pTGI (converted)
  TGI: 9.55 µM
[2]
  GI50: 3.02 µM
  LC50: 38.9 µM
[2]; read-out: pTGI (converted)
  TGI: 7.41 µM
NCI-H23
  GI50: 2.51 µM
NCI-H23; [10]
  CC50: > 100 µM
NCI-H23; read-out: pTGI (converted)
  TGI: 6.61 µM
SK-MEL-5
  GI50: 3.16 µM
SK-MEL-5; [10]
  CC50: 34.7 µM
SK-MEL-5; read-out: pTGI (converted)
  TGI: 9.12 µM
Staphylococcus aureus
  diameter of the inhibition zone (DIZ): 10 mm
[3]
  GI50: 3.02 µM
[3]; [10]
  CC50: 100 µM
[3]; read-out: pTGI (converted)
  TGI: 7.94 µM
SK-OV-3
  GI50: 2.34 µM
SK-OV-3; [10]
  CC50: 10 µM
SK-OV-3; read-out: pTGI (converted)
  TGI: 4.79 µM
NCI-H226
  GI50: 2.29 µM
NCI-H226; [10]
  CC50: 79.4 µM
NCI-H226; read-out: pTGI (converted)
  TGI: 5.37 µM
[4]
  GI50: 0.324 µM
[4]; [10]
  CC50: > 100 µM
[4]; read-out: pTGI (converted)
  TGI: 2.34 µM
[5]
  GI50: 1.29 µM
[5]; [10]
  CC50: > 100 µM
[5]; read-out: pTGI (converted)
  TGI: 4.07 µM
Pseudomonas aeruginosa
  diameter of the inhibition zone (DIZ): 10 mm
[6]
  GI50: 2.4 µM
  LC50: > 100 µM
[6]; read-out: pTGI (converted)
  TGI: 6.92 µM
DU-145
  GI50: 2.88 µM
  LC50: 30.9 µM
DU-145; read-out: pTGI (converted)
  TGI: 7.59 µM
NCI-H460
  GI50: 0.447 µM
NCI-H460; [10]
  CC50: 7.59 µM
NCI-H460; read-out: pTGI (converted)
  TGI: 1.86 µM
IGROV-1
  GI50: 2.24 µM
IGROV-1; [10]
  CC50: 25.7 µM
IGROV-1; read-out: pTGI (converted)
  TGI: 5.37 µM
Candida albicans
  diameter of the inhibition zone (DIZ): 0 mm
KM12
  GI50: 3.31 µM
KM12; [10]
  CC50: 43.7 µM
KM12; read-out: pTGI (converted)
  TGI: 11.5 µM
[7]
  IC50: 25 µM
[8]
  GI50: 3.09 µM
[8]; [10]
  CC50: > 100 µM
[8]; read-out: pTGI (converted)
  TGI: 10 µM
MDA-MB-468
  GI50: 3.16 µM
  LC50: 60.3 µM
MDA-MB-468; read-out: pTGI (converted)
  TGI: 11 µM
Escherichia coli
  diameter of the inhibition zone (DIZ): 12 mm
A498
  GI50: 2.29 µM
  LC50: 33.9 µM
A498; read-out: pTGI (converted)
  TGI: 5.37 µM
SNB-75
  GI50: 6.61 µM
SNB-75; [10]
  CC50: 36.3 µM
SNB-75; read-out: pTGI (converted)
  TGI: 7.41 µM
SF-268
  GI50: 2.69 µM
SF-268; [10]
  CC50: 100 µM
SF-268; read-out: pTGI (converted)
  TGI: 7.59 µM
SK-MEL-2
  GI50: 3.02 µM
SK-MEL-2; [10]
  CC50: > 100 µM
SK-MEL-2; read-out: pTGI (converted)
  TGI: 6.76 µM
A-431
  IC50: 5 µM
other
  Retention_time: 1.548 min
MCF7
  GI50: 2.57 µM
  LC50 (concentration killing 50% of cells): 37.2 µM
MCF7; read-out: pTGI (converted)
  TGI: 7.59 µM
SK-MEL-28
  GI50: 3.09 µM
SK-MEL-28; [10]
  CC50: 36.3 µM
SK-MEL-28; read-out: pTGI (converted)
  TGI: 10 µM
SN12C
  GI50: 2.04 µM
  LC50: > 100 µM
SN12C; read-out: pTGI (converted)
  TGI: 5.01 µM
[9]
  GI50: 2.57 µM
[9]; [10]
  CC50: 27.5 µM
[9]; read-out: pTGI (converted)
  TGI: 6.61 µM
